Consider 37 sequences from the array DNA melting data of Ke et al. (doi:10.1101/2024.01.08.574731).

Series [1] in a line: folding enthalpy; higher = less favourable; fluorescence melt of hairpins on a sequencing array, two-state fit. To be noted: sodium 0.088 M. In a few lines: (§1)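 Two-state fits, bootstrapped, provided melting temperature and folding enthalpy from Cy3 fluorescence normalised to pre-quench Cy3 and to control constructs. Library hairpins with annealed Cy3 and quencher oligos were imaged on a sequenced MiSeq flow cell in 50 mM Na-HEPES pH 8.0, 25 mM NaCl, at 2.5 °C intervals up to 60 °C. Four replicates were combined with inverse-variance weighting. A 9.35 °C upward shift was applied to fitted temperatures to match UV melts.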

Series [2] can be described thus: melting temperature; fluorescence melt of hairpins on a sequencing array, two-state fit, raised by 9.35 °C to match UV melts. The following applies: sodium 0.088 M. In a few lines:
as §1

As for GTACAGGGAAACTTGTAC (((((.(....).))))), the folding enthalpy in series [1] was -30.4 kcal/mol. Moreover, the Tm in series [2] was found to be 39.8 °C.
For GTACAGGGAAACTTGTGC (.(((.(....).))).), the folding enthalpy in series [1] was -16 kcal/mol. The Tm in series [2] was found to be 27.9 °C.
Take GTACATCGAAAGATTAC (((.(((....)))))): the folding enthalpy in series [1] was -20.3 kcal/mol. In series [2], the Tm was 32.1 °C.
On the same counts, the results for GTACCACGAAAGTGTAC (((.(((....)))))) are -22 kcal/mol and 42.3 °C.
On the same counts, the results for GTACCAGGAAACTGATAC (((.(((....))).))) are -26.6 kcal/mol and 31.4 °C.
On the same counts, the results for GTACCAGGAAACTGGTGC (.(((((....))))).) are -43 kcal/mol and 51.4 °C.
For GTACCCCGAAAGGGATAC (((.(((....))).))), the folding enthalpy in series [1] is -19.6 kcal/mol. For the same sequence, the Tm in series [2] came out at 46.1 °C.
On the same counts, the results for GTACCCCGAAAGGGTAC (((.(((....)))))) are -28.3 kcal/mol and 58.3 °C.
On the same counts, the results for GTACCCGAAAGGGAATAC ((((((....)))..))) are -12.4 kcal/mol and 29.7 °C.
The corresponding values for GTACCCGAAAGGGCGTAC ((((((....)))..))) are -14.3 kcal/mol and 34.2 °C.
In the case of GTACCCGAAAGGGTTAC ((((((....))).))), the folding enthalpy in series [1] was -13.4 kcal/mol. Moreover, in series [2], the Tm was 46.4 °C.
On the same counts, the results for GTACCGGGAAACCGATAC (((.(((....))).))) are -27.7 kcal/mol and 40 °C.
On to GTACCGGGAAACTGGTAC (((((.(....).))))), for which, in series [1], the folding enthalpy was -33.2 kcal/mol. In addition, in series [2], the Tm stood at 51.4 °C.
Regarding GTACGAGGAAACTTGTAC ((((.((....)).)))), the folding enthalpy in series [1] is -37.1 kcal/mol. Also, the Tm in series [2] amounted to 44 °C.
The corresponding values for GTACGCCGAAAGGCTAC (((.(((....)))))) are -15.1 kcal/mol and 47.6 °C.
The corresponding values for GTACGCGAAAGCGATAC ((((((....))).))) are -13.9 kcal/mol and 48.2 °C.
The corresponding values for GTACGCGAAAGCGATTAC ((((((....)))..))) are -11.2 kcal/mol and 29.7 °C.
Consider GTACGCGAAAGCGTCTAC ((((((....)))..))), for which the folding enthalpy in series [1] is -7.82 kcal/mol. The Tm in series [2] came to 39.9 °C.
The corresponding values for GTACGCGAAAGCGTGTAC ((((((....)))..))) are -9.86 kcal/mol and 38 °C.
The corresponding values for GTACGGAAACGTAC (((((....))))) are -32.4 kcal/mol and 53.7 °C.
The corresponding values for GTACGGGGAAACCCGCAC ((.((((....)))).)) are -18.6 kcal/mol and 54.3 °C.
As for GTACGGGGAAACCTGTGC (.((.((....)).)).), in series [1], the folding enthalpy was -25.8 kcal/mol. Moreover, the Tm in series [2] stood at 37.3 °C.
On the same counts, the results for GTACGTCGAAAGACATAC (((.(((....))).))) are -20.1 kcal/mol and 38.4 °C.
On the same counts, the results for GTACGTGGAAACGTGTAC ((((..(....)..)))) are -12.3 kcal/mol and 37.4 °C.
On the same counts, the results for GTACTACGAAAGTAATAC (((.(((....))).))) are -15.2 kcal/mol and 29.8 °C.
With GTACTAGAAATAGTAC ((((((....)))))), the folding enthalpy in series [1] is -27.2 kcal/mol. The Tm in series [2] is 42.4 °C.
The corresponding values for GTACTCGAAAGAGCTAC ((((((....))).))) are -16.4 kcal/mol and 35 °C.
GTACTCGCGAAAGCGTAC (((..(((....)))))): the folding enthalpy in series [1] is -11.1 kcal/mol. Moreover, the Tm in series [2] is 30.4 °C.
The corresponding values for GTACTGAAAAGTAC (((((....))))) are -20.8 kcal/mol and 46.8 °C.
As for GTACTGGGAAACTAGTGC (.(((.(....).))).), the folding enthalpy in series [1] is -19.4 kcal/mol. Moreover, the Tm in series [2] amounted to 31.2 °C.
On the same counts, the results for GTACTTGGAAACAAGCAC ((.((((....)))).)) are -25.8 kcal/mol and 37.8 °C.
On the same counts, the results for GTAGAAGCGAAAGCTTAC (((..(((....)))))) are -11.6 kcal/mol and 30.1 °C.
The corresponding values for GTAGACCCGAAAGGGTAC (((..(((....)))))) are -9.26 kcal/mol and 32.3 °C.
Regarding GTAGACCGAAAGGTGTAC (((.(((....))).))), in series [1], the folding enthalpy was -36.3 kcal/mol. In series [2], the Tm was 50.8 °C.
With GTAGACCGAAAGGTTAC (((.(((....)))))), the folding enthalpy in series [1] was -16.7 kcal/mol. Besides, in series [2], the Tm was determined as 38.5 °C.
The corresponding values for GTAGACGAAAGTCCGTAC ((((((....)))..))) are -8.44 kcal/mol and 21 °C.
On the same counts, the results for GTAGACGAAAGTCGATAC ((((((....)))..))) are -11.2 kcal/mol and 34.7 °C.
